Assay results as given in ChEMBL document CHEMBL3120060, “Synthesis, in vitro anticancer evaluation and in silico studies of novel imidazo[2,1-b]thiazole derivatives bearing pyrazole moieties” (2014).

Legend:
Format in all cases: functional
LOX IMVI = assay: Cytotoxicity against human LOXIMVI cells assessed as cell growth at 10 uM after 48 hrs by SRB assay; conditions: read-out: Activity
Summary of the method: (§1)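 NCI-60 single-dose screen. Cell lines grown in RPMI 1640 with 5% FBS and 2 mM L-glutamine, plated at 5000–40,000 cells/well according to doubling time, then preincubated 24 h at 37 °C in 5% CO2. Compounds dissolved in DMSO, tested at 10^-5 M for 48 h. Adherent cells fixed with cold TCA (10% final) and stained with 0.4% SRB in 1% acetic acid. Growth expressed as percent of untreated control.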

HOP-62 = assay: Cytotoxicity against human HOP62 cells assessed as cell growth at 10 uM after 48 hrs by SRB assay; conditions: HOP-62, 48 h, read-out: Activity; summary of the method: as §1
OVCAR-8 = assay: Cytotoxicity against human OVCAR8 cells assessed as cell growth at 10 uM after 48 hrs by SRB assay; conditions: OVCAR-8, 48 h, read-out: Activity; summary of the method: as §1
SF-295 = assay: Cytotoxicity against human SF295 cells assessed as cell growth at 10 uM after 48 hrs by SRB assay; conditions: SF-295, 48 h, read-out: Activity; summary of the method: as §1
HCT-15 = assay: Cytotoxicity against human HCT15 cells assessed as cell growth at 10 uM after 48 hrs by SRB assay; conditions: HCT-15, 48 h, read-out: Activity; summary of the method: as §1
MOLT-4 = assay: Cytotoxicity against human MOLT4 cells assessed as cell growth at 10 uM after 48 hrs by SRB assay; conditions: MOLT-4, 48 h, read-out: Activity; summary of the method: as §1
OVCAR-3 = assay: Cytotoxicity against human OVCAR3 cells assessed as cell growth at 10 uM after 48 hrs by SRB assay; conditions: OVCAR-3, 48 h, read-out: Activity; summary of the method: as §1
HT-29 = assay: Cytotoxicity against human HT-29 cells assessed as cell growth at 10 uM after 48 hrs by SRB assay; conditions: HT-29, 48 h, read-out: Activity; summary of the method: as §1
[1] = Cytotoxicity against human NCI-ADR-RES cells assessed as cell growth at 10 uM after 48 hrs by SRB assay; conditions: read-out: Activity; summary of the method: as §1
[2] = Cytotoxicity against human OVCAR5 cells assessed as cell growth at 10 uM after 48 hrs by SRB assay; conditions: OVCAR-5, 48 h, read-out: Activity; summary of the method: as §1
T47D = assay: Cytotoxicity against human T47D cells assessed as cell growth at 10 uM after 48 hrs by SRB assay; conditions: read-out: Activity
Summary of the method: (§2)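 NCI-60 single-dose screen at 10^-5 M. Adherent lines are grown in RPMI 1640 with 5% FBS and 2 mM L-glutamine, seeded at 5000–40,000 cells/well by doubling time, and preincubated 24 h at 37 °C in 5% CO2. Drug is added from DMSO stock diluted in medium, then 48 h. Cells are fixed in cold TCA (final 10%) for 60 min and stained with 0.4% SRB in 1% acetic acid. Growth is expressed as % of untreated control using time-zero plates.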

[3] = Cytotoxicity against human Hs578T cells assessed as cell growth at 10 uM after 48 hrs by SRB assay; conditions: Hs-578T, read-out: Activity; summary of the method: as §1
SNB-19 = assay: Cytotoxicity against human SNB19 cells assessed as cell growth at 10 uM after 48 hrs by SRB assay; conditions: SNB-19, 48 h, read-out: Activity; summary of the method: as §1
RXF 393 = assay: Cytotoxicity against human RXF393 cells assessed as cell growth at 10 uM after 48 hrs by SRB assay; conditions: RXF 393, 48 h, read-out: Activity; summary of the method: as §1
Malme-3M = assay: Cytotoxicity against human MALME-3M cells assessed as cell growth at 10 uM after 48 hrs by SRB assay; conditions: read-out: Activity; summary of the method: as §1
SK-MEL-2 = assay: Cytotoxicity against human SK-MEL-2 cells assessed as cell growth at 10 uM after 48 hrs by SRB assay; conditions: SK-MEL-2, 48 h, read-out: Activity; summary of the method: as §1
SK-MEL-28 = assay: Cytotoxicity against human SK-MEL-28 cells assessed as cell growth at 10 uM after 48 hrs by SRB assay; conditions: SK-MEL-28, 48 h, read-out: Activity; summary of the method: as §1
NCI-H322M = assay: Cytotoxicity against human NCI-H322M cells assessed as cell growth at 10 uM after 48 hrs by SRB assay; conditions: read-out: Activity; summary of the method: as §1
786-0 = assay: Cytotoxicity against human 786-0 cells assessed as cell growth at 10 uM after 48 hrs by SRB assay; conditions: 786-0, 48 h, read-out: Activity; summary of the method: as §1
A549 = assay: Cytotoxicity against human A549 cells assessed as cell growth at 10 uM after 48 hrs by SRB assay; conditions: A549, 48 h, read-out: Activity; summary of the method: as §1
[4] = Cytotoxicity against human OVCAR4 cells assessed as cell growth at 10 uM after 48 hrs by SRB assay; conditions: OVCAR-4, 48 h, read-out: Activity; summary of the method: as §1
SK-OV-3 = assay: Cytotoxicity against human SKOV3 cells assessed as cell growth at 10 uM after 48 hrs by SRB assay; conditions: SK-OV-3, 48 h, read-out: Activity; summary of the method: as §1
MDA-MB-435 = assay: Cytotoxicity against human MDA-MB-435 cells assessed as cell growth at 10 uM after 48 hrs by SRB assay; conditions: MDA-MB-435, 48 h, read-out: Activity; summary of the method: as §1
COLO 205 = assay: Cytotoxicity against human COLO205 cells assessed as cell growth at 10 uM after 48 hrs by SRB assay; conditions: COLO 205, 48 h, read-out: Activity; summary of the method: as §1
MDA-MB-231 = assay: Cytotoxicity against human MDA-MB-231 cells assessed as cell growth at 10 uM after 48 hrs by SRB assay; conditions: MDA-MB-231, 48 h, read-out: Activity; summary of the method: as §1
NCI-H460 = assay: Cytotoxicity against human NCI-H460 cells assessed as cell growth at 10 uM after 48 hrs by SRB assay; conditions: NCI-H460, 48 h, read-out: Activity; summary of the method: as §1
TK-10 = assay: Cytotoxicity against human TK10 cells assessed as cell growth at 10 uM after 48 hrs by SRB assay; conditions: TK-10, 48 h, read-out: Activity; summary of the method: as §2
SNB-75 = assay: Cytotoxicity against human SNB75 cells assessed as cell growth at 10 uM after 48 hrs by SRB assay; conditions: SNB-75, 48 h, read-out: Activity; summary of the method: as §1
BT-549 = assay: Cytotoxicity against human BT549 cells assessed as cell growth at 10 uM after 48 hrs by SRB assay; conditions: BT-549, 48 h, read-out: Activity; summary of the method: as §1
NCI-H23 = assay: Cytotoxicity against human NCI-H23 cells assessed as cell growth at 10 uM after 48 hrs by SRB assay; conditions: NCI-H23, 48 h, read-out: Activity; summary of the method: as §1

Structure (SMILES) | growth at 10 µM (LOX IMVI) | growth at 10 µM (HOP-62) | growth at 10 µM (OVCAR-8) | growth at 10 µM (SF-295) | growth at 10 µM (HCT-15) | growth at 10 µM (MOLT-4) | growth at 10 µM (OVCAR-3) | growth at 10 µM (HT-29) | growth at 10 µM [1] | growth at 10 µM [2] | growth at 10 µM (T47D) | growth at 10 µM [3] | growth at 10 µM (SNB-19) | growth at 10 µM (RXF 393) | growth at 10 µM (Malme-3M) | growth at 10 µM (SK-MEL-2) | growth at 10 µM (SK-MEL-28) | growth at 10 µM (NCI-H322M) | growth at 10 µM (786-0) | growth at 10 µM (A549) | other results
CC1=NN(c2cn3c(-c4ccccc4)csc3n2)C(=O)C1 | 90.8% | 95.3% | 105% | 69.4% | 96.7% | 84.4% | 99.8% | 106% | 92.5% | 96.7% | 89.4% | 106% | 90.8% | 109% | 107% | 102% | 102% | 92.1% | 96.6% | 101% | growth at 10 µM [4]: 98%; growth at 10 µM (SK-OV-3): 88.9%; growth at 10 µM (MDA-MB-435): 92.9%; growth at 10 µM (COLO 205): 102%; growth at 10 µM (MDA-MB-231): 89.9%; growth at 10 µM (NCI-H460): 107%; growth at 10 µM (TK-10): 125%; growth at 10 µM (SNB-75): 59.4%; growth at 10 µM (BT-549): 89.7%; growth at 10 µM (NCI-H23): 91.6%
Cc1ccc(-c2csc3nc(N4NC(=O)CC4=O)cn23)cc1 | 96.9% | 105% | 99.3% | 91.2% | 100% | 90.3% | 113% | 111% | 108% | 108% | 85.7% | 107% | 102% | 101% | 118% | 116% | 102% | 108% | 103% | 102% | growth at 10 µM [4]: 99.1%; growth at 10 µM (SK-OV-3): 101%; growth at 10 µM (MDA-MB-435): 90%; growth at 10 µM (COLO 205): 107%; growth at 10 µM (MDA-MB-231): 104%; growth at 10 µM (NCI-H460): 111%; growth at 10 µM (TK-10): 139%; growth at 10 µM (SNB-75): 73.3%; growth at 10 µM (BT-549): 113%; growth at 10 µM (NCI-H23): 96.9%
O=C1CC(=O)N(c2cn3c(-c4ccc(Cl)cc4)csc3n2)N1 | 96.5% | 104% | 101% | 84.4% | 92.9% | 79% | 110% | 91.3% | 99.3% | 115% | 87.3% | 98.3% | 90.2% | 112% | 97.1% | 101% | 95.7% | 83.3% | 96.4% | 88.9% | growth at 10 µM [4]: 87.4%; growth at 10 µM (SK-OV-3): 103%; growth at 10 µM (MDA-MB-435): 93.7%; growth at 10 µM (COLO 205): 101%; growth at 10 µM (MDA-MB-231): 107%; growth at 10 µM (NCI-H460): 104%; growth at 10 µM (TK-10): 95%; growth at 10 µM (SNB-75): 74.2%; growth at 10 µM (BT-549): 95.3%; growth at 10 µM (NCI-H23): 97.8%
O=C1CN2C(c3ccc(Cl)cc3)=CSC2=N1 | 98.9% | 107% | 96% | 80% | 93.3% | 79.1% | 105% | 88.4% | 102% | 97% | 92.1% | 111% | 100% | 111% | 99.3% | 98.2% | 95.7% | 93.8% | 94% | 92.5% | growth at 10 µM [4]: 90.3%; growth at 10 µM (SK-OV-3): 98.2%; growth at 10 µM (MDA-MB-435): 87.8%; growth at 10 µM (COLO 205): 108%; growth at 10 µM (MDA-MB-231): 102%; growth at 10 µM (NCI-H460): 106%; growth at 10 µM (TK-10): 79.9%; growth at 10 µM (SNB-75): 75.8%; growth at 10 µM (BT-549): 89%; growth at 10 µM (NCI-H23): 104%
